These results are taken from ChEMBL document CHEMBL3046416, “Differential susceptibility to glyphosate among the Conyza weed species in Spain” (J Agric Food Chem, 2010).

For data set [1], the system named is Erigeron canadensis. Nature of the data set: Herbicidal activity against Conyza canadensis (horseweed) at rosette stage (BBHC14 to 15) assessed as growth inhibition measured after 21 days. Format: functional. The essentials: (§1)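 Glyphosate-susceptible plants were grown in a growth chamber (28/18 °C day/night, 16 h photoperiod, 80% RH). Commercial glyphosate was sprayed from 50 cm in a laboratory spray chamber at rosette (BBCH 14-15), or, for C. bonariensis only, also at bolting (BBCH 32) or flowering (BBCH 55). Shoot fresh weight was taken 21 d later as % of untreated. Five replications of three plants each. ED50 came from a log-logistic regression of pooled data.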

In data set [2] the test system is Root. Briefly: Drug absorption in Conyza bonariensis (hairy fleabane) assessed as translocation in root at […] measured after 96 hr by liquid scintillation spectrometry. The class given is ADME. Put shortly:
(§2)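 Glyphosate-susceptible plants were grown in pots in a growth chamber (28/18 °C, 16 h photoperiod). They were treated with commercial glyphosate spiked with [14C]glyphosate (0.417 kBq μL-1; 1 g ai L-1, i.e. 200 g ai ha-1 in 200 L). Plants were harvested 96 h after treatment. Unabsorbed label was rinsed from the treated leaf with water-acetone (1:1). Plants were split into treated leaf, rest of shoot and root, and the rinsate was counted by liquid scintillation.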

Data set [3] relates to Leaf. Briefly: Drug absorption in Conyza sumatrensis (tall fleabane) assessed as translocation in treated leaf at […] measured after 96 hr by liquid scintillation spectrometry. The class given is ADME. The settings on record: topical_or_ocular. Put shortly: as §2
Data set [4] has as its system Conyza bonariensis. Nature of the data set: Herbicidal activity against Conyza bonariensis (hairy fleabane) at rosette stage (BBHC14 to 15) assessed as growth inhibition measured after 21 days. The class given is functional. Put shortly: as §1
Data set [5] can be described thus: Ratio of ED50 for hairy fleabane Conyza bonariensis to ED50 for tall fleabane Conyza sumatrensis. Format: functional.
Data set [6] relates to Leaf. Briefly: Drug absorption in Conyza canadensis (horseweed) assessed as translocation in treated leaf at […] measured after 96 hr by liquid scintillation spectrometry. The class given is ADME. The settings on record: erigeron canadensis, other. Put shortly:
as §2

Data set [7] relates to Root. Nature of the data set: Drug absorption in Conyza canadensis (horseweed) assessed as translocation in root at […] measured after 96 hr by liquid scintillation spectrometry. As to conditions: erigeron canadensis. Format: ADME. The essentials:
as §2

The subject of data set [8] is Conyza bonariensis. Briefly: Herbicidal activity against Conyza bonariensis (hairy fleabane) at bolting stage (BBHC32) assessed as growth inhibition measured after 21 days. Format: functional. Put shortly: as §1
Data set [9] concerns Leaf. Briefly: Drug absorption in Conyza bonariensis (hairy fleabane) assessed as translocation in treated leaf at […] measured after 96 hr by liquid scintillation spectrometry. As to conditions: other. Format: ADME. Put shortly: as §2
Data set [10] concerns Root. Nature of the data set: Drug absorption in Conyza sumatrensis (tall fleabane) assessed as translocation in root at […] measured after 96 hr by liquid scintillation spectrometry. Format: ADME. The essentials:
as §2

In data set [11] the test system is Erigeron canadensis. Briefly: Drug absorption in Conyza canadensis (horseweed) assessed as translocation in rest of plant at […] measured after 96 hr by liquid scintillation spectrometry. Format: ADME, organism-based. As to conditions: in vivo. The essentials:
as §2

Data set [12] has as its system Conyza sumatrensis. Nature of the data set: Herbicidal activity against Conyza sumatrensis ( tall fleabane) at rosette stage (BBHC14 to 15) assessed as growth inhibition measured after 21 days. Format: functional. The essentials:
as §1

In data set [13] the test system is Conyza sumatrensis. Nature of the data set: Drug absorption in Conyza sumatrensis (tall fleabane) assessed as translocation in rest of plant at […] measured after 96 hr by liquid scintillation spectrometry. The class given is ADME, organism-based. The settings on record: in vivo. The essentials:
as §2

Data set [14] deals with Conyza bonariensis. Nature of the data set: Drug absorption in Conyza bonariensis (hairy fleabane) assessed as translocation in rest of plant at […] measured after 96 hr by liquid scintillation spectrometry. The class given is ADME, organism-based. The settings on record: in vivo. Put shortly:
as §2

Data set [15] has as its system Conyza bonariensis. Briefly: Herbicidal activity against Conyza bonariensis (hairy fleabane) at flowering stage (BBHC55) assessed as growth inhibition measured after 21 days. The class given is functional. The essentials:
as §1

A short description of data set [16]: Ratio of ED50 for hairy fleabane Conyza canadensis to ED50 for tall fleabane Conyza sumatrensis. Format: functional.

Regarding `O=C(O)CNCP(=O)(O)O` [GLYPHOSATE], the ED50 in [1] was determined as 34.9 gAi/ha; in data set [4] it was 15.7 gAi/ha; in [8], 86.6 gAi/ha; in [12], 2.9 gAi/ha; in data set [15], 117.5 gAi/ha. In addition, the Drug transport is 8.3% in [2]; 82.4% in data set [3]; 93% in [6]; 2.8% in [7]; 85.2% in data set [9]; 11.6% in [10]. Besides, the values for the Drug transport in data set [11], in data set [13] and in [14] were 4%, 5.9% and 6.4%, respectively. In addition, the Ratio ED50 came out at 5.4 in data set [5] and 12 in data set [16].
